Most compounds without a hit are left out; they make up all but 3.4% or so of the library.
IMP-1 inh – inhibitors of Pseudomonas aeruginosa IMP-1 metallo-beta-lactamase; AID 1556; inhibition, % at 5.6 µM; purified IMP-1, nitrocefin hydrolysis, epi-absorbance fluorescence; 290,000 tested, 0.45% active;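 active = inhibition above the mean plus 3 SD of all compounds in the same screening run, cut at about 4.5% in these data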
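Material – recombinant IMP-1 enzyme, purified · Amount – IMP-1 0.2 nM before substrate addition · Medium – HEPES buffer pH 7.1 with ZnSO4 and Brij 35 · Timing – 25 °C, 15 min preincubation, 25 min reaction · Measured by – plate fluorescence quenching by hydrolysis product, ex 480/em 530 nm · Read-out – percent enzyme inhibition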
TMEM16A act – activates or potentiates the mouse TMEM16A chloride channel; 340,000 tested, 0.3% active; HEK293 TMEM16A/YFP-H148Q/I152L, iodide quench fluorescence; stronger effect = lower value; B-score at 10 µM; AID 623877;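 active = fluorescence-ratio B-score plate-corrected deviation score at least 3 library SD below zero, with starting fluorescence score within 5 deviations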;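 also: channel opened by trigger with iodide after compound preincubation; score built on the fluorescence ratio of max minus min over baseline; more negative score means more quench and so TMEM16A activation or potentiation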
TMEM16A inh – inhibitors of mouse TMEM16A calcium-activated chloride channel | Q8BHY3 | HEK293 TMEM16A/YFP iodide influx fluorescence, ionomycin | normalized B-score (activity score, 25-100; higher = stronger inhibition) at 10 µM | 310,000 tested, 1.2% active | AID 588511;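 active = ratio plate-corrected score three or more library SD toward inhibition, starting fluorescence score within five deviations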;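 also: score derived from kinetic fluorescence span divided by baseline fluorescence per well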
CHT allo act – human CHT allosteric activation | 310,000 tested, 0.49% active | CHT-expressing cells, membrane potential dye, choline EC20; stronger effect = higher value; LV-AA mutant CHT in HEK293 cells | B-score at 10 µM | Q9GZV3;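 active = initial fluorescence not abnormally high and integrated response B-score, plate-corrected, over 3 SD above library mean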
CHT block – inhibitors of human choline transporter CHT | Q9GZV3 | 310,000 tested, 0.86% active | B-score at 10 µM | CHT-expressing cells, membrane potential dye, choline response; stronger effect = lower value;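 active = B-score over 3 SD under the library average, and starting fluorescence ratio not unusually high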;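 also: choline stimulus applied at its EC90 after an EC20 pre-addition; B-score computed on integrated fluorescence ratio after choline addition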
VIM-2 inhibitor – inhibitors of Pseudomonas aeruginosa VIM-2 metallo-beta-lactamase | inhibition, % at 5.6 µM | AID 1527 | 290,000 tested, 0.89% active | purified VIM-2, nitrocefin hydrolysis, epi-absorbance fluorescence;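 active = inhibition above the mean of all tested compounds plus 3 SD, cutoff set per screening run, cut at about 7.5% in these data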;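 also: red hydrolysis product quenches plate fluorescence so inhibitors raise well fluorescence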
TMEM16A reconf – re-confirmation of mouse TMEM16A chloride channel inhibitors. shares compounds with TMEM16A inh. HEK293 TMEM16A/YFP-H148Q, iodide quench fluorescence; ionomycin added to raise cell calcium. inhibition, % at 10 µM. AID 652189. 2,300 tested, 39% active;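 active = mean duplicate percent inhibition, scaled so buffer wells are 0 and the reference blocker 100, over three buffer SD above buffer mean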
TMEM16A Ca cntr – calcium mobilization counter-screen hit for TMEM16A inhibitor series; 2,300 tested, 2% active; TMEM16A/YFP HEK293, Fluo4 calcium mobilization; calcium response (% of ionomycin), % at 10 µM; shares compounds with TMEM16A inh;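 active = duplicate-averaged calcium signal over 20% of the ionomycin maximum, relative to buffer baseline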;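 also: each well's signal is peak minus trough fluorescence divided by its pre-addition baseline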
Parental YFP cnt – parental YFP-HEK293 iodide quench counter-screen activity. shares compounds with TMEM16A inh. ionomycin. YFP ratio F(max-min)/F0 at 10 µM. 2,300 tested, under 10 active. AID 652233;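 active = yellow fluorescent protein signal ratio exceeding the buffer control mean by over 5 SD of those controls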;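 also: ratio is mean of duplicate wells from kinetic YFP trace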
ClC-1 inh – selectivity of TMEM16A inhibitors: inhibition of rat ClC-1 chloride channel | shares compounds with TMEM16A inh | CHO ClC-1-YFP, iodide influx fluorescence quench; iodide control reads 0, buffer control 100 | ratio percent, % at 10 µM | 2,300 tested, under 10 active;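 active = duplicate-mean ratio percent above the mean of iodide-only control wells, which defines zero, plus 5 of their SD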;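 also: higher percent means stronger block of ClC-1 iodide influx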
Target sequence (P35524 whole entry, looked up): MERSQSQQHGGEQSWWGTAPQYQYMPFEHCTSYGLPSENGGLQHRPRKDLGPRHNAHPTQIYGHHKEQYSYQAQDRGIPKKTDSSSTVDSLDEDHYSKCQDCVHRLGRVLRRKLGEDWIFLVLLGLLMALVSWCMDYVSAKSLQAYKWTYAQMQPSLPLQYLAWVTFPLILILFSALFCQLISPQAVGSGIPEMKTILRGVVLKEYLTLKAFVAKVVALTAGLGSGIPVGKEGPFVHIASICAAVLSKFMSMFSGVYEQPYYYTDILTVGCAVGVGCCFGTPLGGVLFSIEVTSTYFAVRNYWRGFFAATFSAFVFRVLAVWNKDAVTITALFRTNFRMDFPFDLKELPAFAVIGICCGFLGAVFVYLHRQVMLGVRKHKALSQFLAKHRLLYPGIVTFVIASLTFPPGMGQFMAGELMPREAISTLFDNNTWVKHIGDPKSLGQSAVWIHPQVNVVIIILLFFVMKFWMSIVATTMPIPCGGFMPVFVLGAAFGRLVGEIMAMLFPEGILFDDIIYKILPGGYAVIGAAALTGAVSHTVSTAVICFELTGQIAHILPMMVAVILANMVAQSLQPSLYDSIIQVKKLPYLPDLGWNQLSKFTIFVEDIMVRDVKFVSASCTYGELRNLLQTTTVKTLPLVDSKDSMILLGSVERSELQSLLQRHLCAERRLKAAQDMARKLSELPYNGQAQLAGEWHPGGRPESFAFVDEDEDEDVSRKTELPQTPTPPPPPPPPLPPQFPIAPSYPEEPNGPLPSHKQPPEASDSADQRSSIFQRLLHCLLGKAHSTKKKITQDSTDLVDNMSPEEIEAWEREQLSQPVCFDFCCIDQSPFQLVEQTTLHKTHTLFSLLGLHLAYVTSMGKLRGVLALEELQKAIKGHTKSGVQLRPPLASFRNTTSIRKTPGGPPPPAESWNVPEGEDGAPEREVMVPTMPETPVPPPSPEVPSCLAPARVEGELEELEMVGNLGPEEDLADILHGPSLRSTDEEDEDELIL
Hits are given with their value; - = inactive; . = no result shown.

SMILES	IMP-1 inh	TMEM16A act	TMEM16A inh	CHT allo act	CHT block	VIM-2 inhibitor	TMEM16A reconf	TMEM16A Ca cntr	Parental YFP cnt	ClC-1 inh
Cn1nc(C(F)(F)F)c(/C=N/OC(=O)c2ccccc2)c1Sc1ccc(Cl)cc1	-	-	25	-	-	-	-	-	-	-
COc1ccc(C(=O)N2CCC3(CC2)NCCc2[nH]cnc23)cc1	-	-	-	-	-	-	.	.	.	.
CSc1nc(N)nc2c1ncn2CC(=O)N1CCN(c2ccccn2)CC1	.	-	.	.	.	.	.	.	.	.
CCC1CCCCN1C(=O)c1ccc(OC)c(OC2CCN(C(C)C)CC2)c1 (configuration not stated)	-	-	-	-	-	-	.	.	.	.
CCC1Sc2ccc(S(=O)(=O)CCC(=O)NCc3ccco3)cc2NC1=O (configuration not stated)	-	-	-	-	-	-	.	.	.	.
O=C(CSc1nnc(Nc2ccccc2)s1)Nc1ccc(S(=O)(=O)N2CCOCC2)cc1	-	-	25	-	-	-	-	-	-	-
Cc1ccc(C(=O)Nc2ccc(OCc3ccccc3)cc2)cc1[N+](=O)[O-]	-	-	25	-	-	-	-	-	-	-
CC[C@]12C(=O)N(C)C[C@H]([C@@H]3C(=O)N(Cc4ccccc4)C(=O)[C@@H]31)N2C(=O)c1ccc(F)cc1	.	-	.	.	.	.	.	.	.	.
Cc1cc(C)c2nc(SC(C)C#N)cc(C)c2c1 (configuration not stated)	-	-	100	-	-	-	-	-	-	-
COc1cc(C(=O)O[C@H]2C/C(C)=C/CC[C@@]3(C)O[C@@H]3[C@H](O)[C@@H]2C(C)C)cc(OC)c1OC	-	-	-	-	-	-	.	.	.	.
CCOC(=O)Cc1csc(NC(=O)c2csc(C)c2)n1	-	-	100	-	-	-	42%	-	-	-
CC1=C(C(=O)OCc2ccccc2)C(c2ccccc2)NC(=O)N1CCCCCC(=O)O (configuration not stated)	-	-	-	-	-	-	.	.	.	.
COCCCNC(=O)c1cc(Sc2nnc(C)s2)nc2ccccc12	-	-	-	-	-	-	.	.	.	.
CC(SC1CCCC1)C(=O)Nc1ccnn1C(C)C (configuration not stated)	-	-	-	-	-	-	-	-	-	-
CCOc1ccc(C(=O)NCC(C)NC(=O)c2ccc(OCC)cc2)cc1 (configuration not stated)	-	-	25	-	-	-	-	-	-	-
CCN(C(=O)c1cccnc1SC)C12CC3CC(CC(C3)C1)C2	-	-	-	-	-	-	.	.	.	.
N#Cc1c(NCc2ccccc2)ccnc1NCc1cccnc1	-	-	100	-	-	-	18%	-	-	-
CC1CCN(c2oc(Cc3cccc4ccccc34)nc2C#N)CC1	-	-	25	-	-	-	-	-	-	-
CSc1nc2ccc(NS(=O)(=O)c3ccc(Cl)s3)cc2s1	-	-	100	-	-	-	32%	-	-	-
Cc1ccc(S(=O)(=O)Nc2ccc3nc(C)sc3c2)cc1	-	-	25	-	-	-	-	-	-	-
O=C(NNC(=O)c1ccc2nonc2c1)Nc1ccc(Cl)cc1	-	-	-	-	-	-	.	.	.	.
O=C(Nc1nnc(-c2ccccc2Cl)o1)c1nc2ccccc2s1	-	-	100	-	-	-	-	-	-	-
CCOC(=O)C1CCN(C(=O)COC(=O)/C=C/c2cccc(OC)c2OC)CC1	.	-	.	.	.	.	.	.	.	.
O=C(CCc1ccncc1)NC1CCCc2c1cnn2-c1ccc(F)cc1F (configuration not stated)	-	-	-	-	-	-	.	.	.	.
Cc1ccccc1-c1nnn(CC(=O)N(C)CC(=O)Nc2ccccc2C(F)(F)F)n1	.	-	-	-	-	.	.	.	.	.
SMILES	IMP-1 inh	TMEM16A act	TMEM16A inh	CHT allo act	CHT block	VIM-2 inhibitor	TMEM16A reconf	TMEM16A Ca cntr	Parental YFP cnt	ClC-1 inh
Cn1c(CCN2CCN(c3ccccn3)CC2)nc2cc(NC(=O)COc3ccc(Cl)cc3)ccc21	-	-	-	-	-	-	.	.	.	.
CCOC(=O)c1c(-c2ccccc2)csc1NC(=O)CCN1C(=O)c2ccccc2C1=O	-	-	-	-	-	-	.	.	.	.
Nc1cc(=O)[nH]c(SCC(=O)N2CCC(Cc3ccccc3)CC2)n1	.	-	.	.	.	.	.	.	.	.
Nc1ncc(CCN2CCOCC2)c(-c2ccc(F)cc2)n1	-	-	-	-	-	-	.	.	.	.
O=C(Cc1ccc(O)cc1)N/N=C/c1cccnc1	-	-	-	-	-	-	.	.	.	.
COC(=O)c1cc(=O)n(Cc2cccs2)c(=NCc2cccs2)s1	-	-	25	-	-	-	-	-	-	-
COC(=O)c1cc(NC(=O)C(C)c2ccc(CC(C)C)cc2)ccc1O (configuration not stated)	-	-	25	-	-	-	22%	-	-	-
CC(Oc1cc2oc(=O)c3c(c2cc1Cl)CCC3)C(=O)NCC1CCC(C(=O)O)CC1 (configuration not stated)	-	-	-	-	-	-	.	.	.	.
Cc1ccc(SCc2ccc(C(=O)N3CCCCC3)cc2)cc1	-	-	100	-	-	-	-	-	-	-
O=C(CSc1ncnc2ccccc12)c1ccc2c(c1)OCCO2	-	-	25	-	-	-	39%	-	-	-
CCN(c1ccccc1)S(=O)(=O)c1cc(NC(=O)COC(=O)C2CC2)ccc1Cl	-	-	100	-	-	-	-	-	-	-
CCN(CC)S(=O)(=O)c1ccc(NC(=O)Nc2cccc(C(F)(F)F)c2)cc1	-	-	100	-	-	-	44%	-	-	-
O=C(O)C1=C[C@@H](c2csc3ccccc23)C[C@@H](OCCCCO)O1	-	-	-	-	-	-	.	.	.	.
COc1cc(/C=C/C(=O)c2ccc3c(c2)OCCO3)cc(Br)c1OCC(=O)N(C)C	-	-	-	-	-	-	-	-	-	-
Fc1ccc(NC(=S)Nc2ccccc2OC(F)F)cc1Cl	-	-	100	-	-	-	63%	-	-	-
CCCc1cc(C(=O)Nc2ccc(C(=O)c3ccccc3)cc2)n(C)n1	-	-	100	-	-	-	40%	-	-	-
O=C(N=C1SC2CS(=O)(=O)CC2N1c1ccccc1C(F)(F)F)C1CCCO1 (configuration not stated)	-	-	-	-	-	-	.	.	.	.
COc1ccc(CC(=O)OCC(=O)N2N=C(c3ccccc3)CC2c2ccc(OC)cc2)cc1 (configuration not stated)	-	-	-	-	-	-	.	.	.	.
